Shown are actives, neighbours in structure and some others; about 2.1% of the full set was active somewhere.
CXCR6 block: inhibitors of human CXCR6 receptor; O00574; CHO-K1 PathHunter CXCR6 beta-arrestin, luminescence; inhibition, % at 20 µM; 0.36% of 360,000 active; in the data active means inhibition above about 34%, passing the limit was not always enough;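 further: antagonist mode with CXCL16 agonist at 10 nM final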
HTR2A ag: mouse HTR2A agonism via beta-arrestin recruitment. CHO-K1 mHTR2A beta-arrestin complementation, luminescence; percent of 30 µM serotonin response. activation, % at 7.6 µM. 0.66% of 360,000 active. AID 624169;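 active means activation above a run cutoff, the mean activation of all tested compounds plus 3 SD, cut at about 14% in these data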
Target sequence (P35363 whole entry, looked up): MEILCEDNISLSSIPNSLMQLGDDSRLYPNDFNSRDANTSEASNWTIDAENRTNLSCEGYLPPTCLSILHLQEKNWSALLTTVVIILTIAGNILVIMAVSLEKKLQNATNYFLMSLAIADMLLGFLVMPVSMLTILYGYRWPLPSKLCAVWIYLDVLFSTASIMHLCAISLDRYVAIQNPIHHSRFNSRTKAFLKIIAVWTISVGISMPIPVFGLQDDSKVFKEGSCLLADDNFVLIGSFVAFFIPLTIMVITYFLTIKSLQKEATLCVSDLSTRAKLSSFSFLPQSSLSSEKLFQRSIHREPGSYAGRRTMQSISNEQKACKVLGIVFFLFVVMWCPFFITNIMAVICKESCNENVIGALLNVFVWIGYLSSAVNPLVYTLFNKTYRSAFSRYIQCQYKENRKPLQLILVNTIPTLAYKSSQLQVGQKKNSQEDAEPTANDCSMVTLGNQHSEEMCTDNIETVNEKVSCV
APJ ag: APJ receptor agonism. P35414. CHO-K1 APJ PathHunter beta-arrestin, luminescence; 0% DMSO wells, 100% apelin. activation, % at 20 µM. 0.11% of 330,000 active. AID 2520;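 active means activation more than six SD over the plate average, tested at 20 µM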
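system = engineered CHO-K1 APJ arrestin reporter cells | input = 1000 cells per well | timing = overnight seeding, 90 min compound at 25 °C, 1 h detection | measured by = enzyme-fragment complementation luminescence | read-out = beta-arrestin recruitment to APJ as agonist activity, luminescent signal | control set = negative DMSO alone, positive Apelin-13 at 10 nM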
APJ antagonist: APJ receptor antagonism. P35414. inhibition, % at 20 µM. 0.32% of 330,000 active. CHO-K1 APJ beta-arrestin complementation, luminescence;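 active means inhibition above about 40% at 20 µM, limit read from the data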;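 further: cells challenged with 10 nM apelin-13 agonist together with compound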
EBI2 block: antagonists of human EBI2 receptor. 0.81% of 360,000 active. inhibition, % at 5 µM. EBI2 beta-arrestin recruitment, luminescence, 7a,25-OHC stimulated. P32249; in the data active means inhibition above about 38%;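 further: enzyme fragment complementation signal reports receptor beta-arrestin coupling in cells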
CCR6 antagonist: antagonists of human CCR6 receptor. P51684. CHO-K1 CCR6 PathHunter beta-arrestin, luminescence, CCL20-stimulated. inhibition, % at 20 µM. 0.49% of 340,000 active;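 active means compounds whose inhibition of the agonist-driven luminescence signal at 20 µM reaches about 50%, limit read from the data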;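 further: cells stimulated with CCL20 at 14 nM final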
OPRM1 ag: OPRM1 agonism in mouse HTR2A counterscreen | shares compounds with HTR2A ag | U2OS OPRM1 beta-arrestin PathHunter, luminescence; DMSO 0%, DAMGO 9.3 µM 100% | activation, % at 9.3 µM | 5.3% of 2,300 active;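 active means mean activation above the mean of DMSO-only wells plus 3 SD, cut at about 0.5% in these data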
m5-HT2A ag conf: mouse HTR2A agonism confirmed | shares compounds with HTR2A ag | AID 624381 | 19% of 2,300 active | activation, % at 7.6 µM | CHO-K1 PathHunter beta-arrestin recruitment, luminescence; DMSO 0%, 30 µM serotonin 100%;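 active means mean activation across triplicates above the hit threshold derived in the original primary screen, cut at about 15% in these data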
Hits are given with their value.

COc1ccc(CCNc2ccc(S(N)(=O)=O)cn2)cc1 was read as CXCR6 block inactive, HTR2A ag 16, APJ ag inactive, APJ antagonist inactive, EBI2 block inactive, CCR6 antagonist inactive, OPRM1 ag inactive and m5-HT2A ag conf inactive.
CC1CCCN(C(=O)CSCC(=O)Nc2nc(-c3cccs3)cs2)C1 (stereo unspecified) was read as CXCR6 block inactive, HTR2A ag 15, APJ ag inactive, APJ antagonist inactive, EBI2 block inactive, CCR6 antagonist inactive, OPRM1 ag inactive and m5-HT2A ag conf inactive.
COc1ncc(-c2ccc3c(c2)S(=O)(=O)c2cccc(C(=O)O)c2C3=O)cn1 was read as CXCR6 block inactive, HTR2A ag 17.9, APJ ag inactive, APJ antagonist inactive, EBI2 block inactive, CCR6 antagonist inactive, OPRM1 ag inactive and m5-HT2A ag conf inactive.
For O=[N+]([O-])c1cc(-c2nnc(Nc3ccccc3)c3ccccc23)ccc1N1CCOCC1 the results were CXCR6 block inactive, HTR2A ag inactive, APJ ag inactive, APJ antagonist inactive, EBI2 block inactive and CCR6 antagonist inactive.
O=C(/C=C\Nc1ccc(S(=O)(=O)Nc2ncccn2)cc1)c1ccccc1 was read as CXCR6 block inactive, HTR2A ag inactive, EBI2 block inactive and CCR6 antagonist inactive.
`COc1ccc2[nH]cc(CCNC(=O)C3CCCCC3)c2c1` gave CXCR6 block inactive, HTR2A ag 14.7, APJ ag inactive, APJ antagonist inactive, EBI2 block inactive, CCR6 antagonist inactive, OPRM1 ag inactive and m5-HT2A ag conf inactive.
COc1cc2cc(C(=O)N3CCC(Cc4ccccc4)CC3)[nH]c2cc1OC was read as CXCR6 block inactive, HTR2A ag inactive, APJ ag inactive, APJ antagonist inactive, EBI2 block inactive and CCR6 antagonist inactive.
`CN(C)C(=O)CCc1ccc2c3c([nH]c2c1)[C@]1(C)[C@@H](C(=O)N2CCOCC2)C[C@H](CC(=O)NCc2cccc(C(F)(F)F)c2)C(=O)N1CC3` gave CXCR6 block inactive, HTR2A ag 15, EBI2 block inactive, CCR6 antagonist inactive, OPRM1 ag inactive and m5-HT2A ag conf inactive.
For Cc1c(-c2ccccc2)[nH]n2c(=O)c3c(nc12)CCCC3 the results were CXCR6 block inactive, HTR2A ag 44, APJ ag inactive, APJ antagonist inactive, EBI2 block inactive, CCR6 antagonist inactive, OPRM1 ag inactive and m5-HT2A ag conf 15.
CCOc1ccccc1CN1CCNC(=O)C1CC(=O)NCCN1CCOC1=O (stereo unspecified) was read as CXCR6 block inactive, HTR2A ag 15, APJ ag inactive, APJ antagonist inactive, EBI2 block inactive, CCR6 antagonist inactive, OPRM1 ag inactive and m5-HT2A ag conf inactive.
`Cc1ccc(S(=O)(=O)NC2=C(N3CCN(c4ccccc4F)CC3)C(=O)c3ccccc3C2=O)cc1` gave CXCR6 block inactive, HTR2A ag inactive, APJ ag inactive, APJ antagonist inactive, EBI2 block inactive and CCR6 antagonist inactive.
For COc1ccc(OC)c(/C=C/C(=O)OCC(=O)NC2CCCCCCC2)c1 the results were CXCR6 block inactive, HTR2A ag 16, APJ ag inactive, APJ antagonist inactive, EBI2 block inactive, CCR6 antagonist inactive, OPRM1 ag inactive and m5-HT2A ag conf inactive.
Screening CC1CCN(C(=O)CSCC(=O)Nc2nc(-c3cccs3)cs2)CC1 returned CXCR6 block inactive, HTR2A ag inactive, APJ ag inactive, APJ antagonist inactive, EBI2 block inactive and CCR6 antagonist inactive.
For OC[C@@H]1CN(Cc2ccco2)C[C@H](n2cnc3c(NC4CCC4)ncnc32)O1 the results were CXCR6 block inactive, HTR2A ag inactive and EBI2 block inactive.
`COc1ccccc1C(=O)C1CCCN(Cc2ccc3c(c2)OCCO3)C1` (stereo unspecified) gave CXCR6 block inactive, HTR2A ag 32.8, APJ ag inactive, APJ antagonist inactive, EBI2 block inactive, CCR6 antagonist inactive, OPRM1 ag inactive and m5-HT2A ag conf 15.5.
